Converted amounts (≈) assume the structure as drawn.
How the values were obtained:
Type in all cases: functional, organism-based
[1] = test system: Aspergillus fumigatus; test: Antifungal activity against Aspergillus fumigatus by broth microdilution method
Procedure, shortened: (§1)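 RPMI 1640 with L-glutamine, no bicarbonate, buffered to pH 7.0 with 0.165 M MOPS. Conidial inoculum added to thawed plates. Incubated 48 h at 37°C, 95% humidity, plates unstacked. MIC taken as the lowest concentration with no visible growth. Growth also read at OD405 against conidium-free backgrounds, expressed as % of drug-free control. Run three times on separate days.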

[2] = test system: Aspergillus terreus; test: Antifungal activity against Aspergillus terreus by broth microdilution method; details: for EC50: pooled result: one value given for 3 cell lines, strains, targets or settings; procedure, shortened: as §1
[3] = test system: Aspergillus flavus; test: Antifungal activity against Aspergillus flavus by broth microdilution method; procedure, shortened: as §1

Compound | MIC [1] [µg/mL] | MIC [2] [µg/mL] | EC50 [2] [µg/mL] | MIC [3] [µg/mL]
C[C@@H]1[C@H](O)[C@@H](C)/C=C/C=C/C=C/C=C/C=C/C=C/C=C/[C@H](O[C@@H]2O[C@H](C)[C@@H](O)[C@H](N)[C@@H]2O)C[C@@H]2O[C@](O)(C[C@@H](O)C[C@@H](O)[C@H](O)CC[C@@H](O)C[C@@H](O)CC(=O)O[C@H]1C)C[C@H](O)[C@H]2C(=O)O [AMPHOTERICIN B] | 0.5 (≈ 0.541 µM) | 0.5 (≈ 0.541 µM) | 0.44 (≈ 0.476 µM) | 0.5 (≈ 0.541 µM)
C[C@@H](c1ncncc1F)[C@](O)(Cn1cncn1)c1ccc(F)cc1F [VORICONAZOLE] | 0.25 (≈ 0.716 µM) | 0.25 (≈ 0.716 µM) | 0.23 (≈ 0.658 µM) | 0.25 (≈ 0.716 µM)
CC[C@H](C)C[C@H](C)CCCCCCCCC(=O)N[C@H]1C[C@@H](O)[C@@H](NCCN)NC(=O)[C@@H]2[C@@H](O)CCN2C(=O)[C@H]([C@H](O)CCN)NC(=O)[C@H]([C@H](O)[C@@H](O)c2ccc(O)cc2)NC(=O)[C@@H]2C[C@@H](O)CN2C(=O)[C@H]([C@@H](C)O)NC1=O [CASPOFUNGIN] | > 128 | > 128 | 95.5 (≈ 87.4 µM) | > 128
